# Screening data deposited in PubChem by Johns Hopkins Ion Channel Center.
# A selection: hits, their analogues and other compounds. The true share with any hit is near 2.3%.
# TRPC4 agonist = TRPC4 (mouse) channel activation. HEK293 TRPC4beta/mu-opioid, Fluo4 calcium fluorescence; active compounds read high. B-score at 10 µM. 310,000 tested, 0.49% active. AID 2237. Q9QUQ5;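 active = B-score above 5 SD of library B-scores, and initial fluorescence ratio not above library mean plus 5 SD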;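 also: positive B-score marks a calcium rise read as TRPC4 activation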
#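 Assay system – TRPC4beta and mu-opioid receptor HEK293 stable cells · Measured by – Fluo4 fluorescence, kinetic · Schedule – dye loading 45 min room temperature, 110 s kinetic read · Read-out – B-scored integrated calcium fluorescence ratio · Controls – buffer and maximal DAMGO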
# TRPC6 inhibitor = mouse TRPC6 channel inhibition | HEK293-TRPC6, membrane potential dye, ACh-evoked depolarization; active compounds read low | 310,000 tested, 1.1% active | Q61143 | AID 2553 | B-score at 10 µM;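 active = B-score under library mean minus 3 SD, initial fluorescence not abnormally high, positive integrated signal ratio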;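 also: B-score derived from integrated fluorescence ratio over the kinetic read; more negative B-score means stronger inhibition of depolarization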
# Target sequence (Q61143 whole entry, looked up): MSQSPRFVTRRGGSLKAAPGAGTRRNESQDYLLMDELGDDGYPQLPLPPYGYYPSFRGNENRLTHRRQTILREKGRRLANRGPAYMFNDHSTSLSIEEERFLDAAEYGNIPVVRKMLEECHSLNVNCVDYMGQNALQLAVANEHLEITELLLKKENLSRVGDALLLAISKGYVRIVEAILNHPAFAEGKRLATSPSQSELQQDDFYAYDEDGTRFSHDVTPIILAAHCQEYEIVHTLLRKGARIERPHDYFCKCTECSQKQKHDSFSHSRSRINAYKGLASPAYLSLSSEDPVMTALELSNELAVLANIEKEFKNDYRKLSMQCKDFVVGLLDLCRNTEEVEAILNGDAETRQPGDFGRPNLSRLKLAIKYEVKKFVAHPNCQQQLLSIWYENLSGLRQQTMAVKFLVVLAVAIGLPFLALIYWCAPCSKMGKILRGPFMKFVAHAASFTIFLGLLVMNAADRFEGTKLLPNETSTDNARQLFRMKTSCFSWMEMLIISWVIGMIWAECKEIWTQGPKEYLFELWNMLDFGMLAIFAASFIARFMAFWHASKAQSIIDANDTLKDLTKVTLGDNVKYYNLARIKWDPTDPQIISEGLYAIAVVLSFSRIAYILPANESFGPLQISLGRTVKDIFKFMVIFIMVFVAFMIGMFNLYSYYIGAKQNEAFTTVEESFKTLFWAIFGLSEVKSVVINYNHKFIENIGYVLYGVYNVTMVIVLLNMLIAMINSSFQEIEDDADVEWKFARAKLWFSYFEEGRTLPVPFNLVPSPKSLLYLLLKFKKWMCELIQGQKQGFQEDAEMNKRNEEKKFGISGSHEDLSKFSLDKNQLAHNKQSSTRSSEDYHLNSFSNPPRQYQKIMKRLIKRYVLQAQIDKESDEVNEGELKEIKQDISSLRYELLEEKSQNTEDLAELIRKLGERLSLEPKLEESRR
# TRPC6 act = activators of mouse TRPC6 channel. B-score at 10 µM. 310,000 tested, 0.13% active. HEK293-TRPC6 membrane potential dye fluorescence; active compounds read high. AID 2550;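 active = B-score of the integrated fluorescence ratio above library mean plus 3 SD, and starting fluorescence ratio within library mean plus 5 SD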;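 also: higher score means more depolarization so channel activation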
# TRPC4 PAM = TRPC4 (mouse) allosteric potentiation; Q9QUQ5; HEK293 TRPC4beta/mu-opioid, DAMGO EC20, Fluo-4 Ca2+ flux; active compounds read high; B-score at 10 µM; 310,000 tested, 0.42% active; AID 2227;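 active = B-score of calcium response area above 5 SD of library B-scores, with initial fluorescence ratio within 5 SD of library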;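 also: B-score of integrated fluorescence ratio over time as area under calcium response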
# TRPC4 inh = TRPC4 (mouse) channel inhibition | B-score at 10 µM | HEK293 TRPC4beta/mu-opioid, DAMGO-evoked Fluo4 calcium flux; active compounds read low | Q9QUQ5 | AID 2247 | 300,000 tested, 0.39% active;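 active = B-score over 3 SD under the library average, no early fluorescence shift, positive overall ratio signal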
#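 Assay system – HEK293 line stably carrying TRPC4beta and mu-opioid receptor · Doses – single dose · Detection – Fluo4 calcium-dye fluorescence, kinetic read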
# TRPC4 spec 2 = second check of whether TRPC6 inhibitors also affect mouse TRPC4; AID 2776; inhibition, % at 10 µM; HEK293 TRPC4/MOR, membrane potential dye fluorescence; channel activated by saturating DAMGO dose; shares compounds with TRPC6 inhibitor; 920 tested, 42% active;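 active = compounds whose fluorescence signal differed from control wells by over 3 SD, either direction, in both duplicate plates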
# TRPC4 spec = tests whether TRPC6 inhibitors also affect mouse TRPC4; 920 tested, 61% active; activity change, negative = inhibition, % at 10 µM; shares compounds with TRPC6 inhibitor; HEK293 TRPC4/mu-opioid, membrane potential fluorescence;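 active = rise or fall in signal beyond 3 SD of buffer-only wells in both replicate plates, either sign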;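 also: integrated kinetic ratio of fluorescence range over baseline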
# HEK293 MPD ctr 2-1 = second counter-screen for TRPC6 inhibitors: parental HEK293 cells. shares compounds with TRPC6 inhibitor. signal change vs control, % at 10 µM. parental HEK293 membrane potential dye fluorescence; maximal acetylcholine challenge after compound addition. 920 tested, 31% active;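 active = membrane potential signal moving either way by over 3 SD of the maximum-effect control, in both duplicate plates, meaning non-specific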
# HEK293 MPD ctr-1 = counter-screen for TRPC6 inhibitors: effect in parental HEK293 cells; shares compounds with TRPC6 inhibitor; AID 2780; 920 tested, 60% active; membrane potential signal change, % at 10 µM; parental HEK293 membrane potential dye fluorescence;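 active = membrane potential signal shifting up or down by more than 3 SD of buffer-only wells, on both duplicate plates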
# HEK293 MPD ctr-2 = checks TRPC6 modulator effects in parental HEK293 cells; shares compounds with TRPC6 inhibitor; membrane potential dye fluorescence; membrane potential signal change, % at 10 µM; 2,400 tested, 51% active;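 active = membrane potential signal moves up or down beyond 5 SD from buffer-only wells, on both duplicate plates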
# HEK293 MPD ctr 2-2 = second check of TRPC6 modulator effects in parental HEK293 cells | membrane potential dye fluorescence; after compound, maximal acetylcholine stimulation | shares compounds with TRPC6 inhibitor | inhibition, % at 10 µM | 2,400 tested, 14% active;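 active = membrane potential signal drops by more than 5 SD from the mean control signal, in both duplicate plates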;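 also: plate controls were acetylcholine ECmax control wells for no effect and buffer only wells for full effect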
# TRPC4 ctr mod = selectivity of TRPC6 modulators against mouse TRPC4; shares compounds with TRPC6 inhibitor; HEK293 TRPC4/mu-opioid, membrane potential fluorescence; percent change from control (negative = decrease, positive = increase), % at 10 µM; 2,400 tested, 69% active; AID 488927;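 active = membrane potential signal moved up or down beyond 5 SD of buffer control wells, in both duplicate plates, actives on both sides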;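 also: plate controls were assay buffer wells for no effect and DAMGO maximal-effect wells for full effect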
# TRPC4/MOR inh 2 = second selectivity test of TRPC6 modulators against mouse TRPC4. AID 488928. 2,400 tested, 55% active. HEK293 TRPC4/mu-opioid, membrane potential dye fluorescence; stimulated with maximal-effect DAMGO. inhibition, % at 10 µM. shares compounds with TRPC6 inhibitor;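 active = drop in membrane potential signal beyond 5 SD of the control wells in both duplicate plates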;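 also: TRPC4 counter screen for TRPC6 hits run under conditions tuned for TRPC6 not TRPC4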
# TRPC6 inh conf = confirmation of mouse TRPC6 inhibitors; shares compounds with TRPC6 inhibitor; HEK293-TRPC6, membrane potential dye, ACh-evoked depolarization; inhibition, % at 10 µM; 3,300 tested, 43% active; AID 488960;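 active = fluorescence ratio falls more than 5 SD below the full-stimulation control mean, in both duplicate runs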;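 also: integrated fluorescence ratio of peak minus minimum over baseline after agonist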
# TRPC6 act confirm = mouse TRPC6 activator confirmation | 2,800 tested, 11% active | AID 488961 | HEK293-TRPC6 membrane potential dye fluorescence, FDSS | activation, % at 10 µM | shares compounds with TRPC6 inhibitor;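 active = ratio signal rise beyond 5 SD above unstimulated control wells' mean, seen in both duplicate runs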;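 also: plate controls were buffer EC0 wells for no effect and acetylcholine ECmax response for full effect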
# * = called active by the depositor; i = inactive; / = not tested or not shown.
SMILES,TRPC4 agonist,TRPC6 inhibitor,TRPC6 act,TRPC4 PAM,TRPC4 inh,TRPC4 spec 2,TRPC4 spec,HEK293 MPD ctr 2-1,HEK293 MPD ctr-1,HEK293 MPD ctr-2,HEK293 MPD ctr 2-2,TRPC4 ctr mod,TRPC4/MOR inh 2,TRPC6 inh conf,TRPC6 act confirm
CCC1(C)Cc2c(sc(NC(=S)NC(=O)c3ccccc3)c2C#N)CO1 (stereo not drawn),i,i,i,i,i,/,/,/,/,/,/,/,/,/,/
COc1ccc(CCNC(=O)C2CCCN(S(=O)(=O)c3ccc(F)cc3)C2)cc1OC (stereo not drawn),i,i,i,i,i,/,/,/,/,/,/,/,/,/,/
Cc1cc(NCCCn2ccnc2)n2nc(-c3ccc(Cl)cc3)cc2n1,i,-11.1*,i,i,i,/,/,/,/,i,100.5%*,20.0%*,54.0%*,54.0%*,i
CCc1ccc(-c2nc(CN3CCC(C(=O)NCCN(CC)c4ccccc4)CC3)c(C)o2)cc1,i,-5.57*,i,i,i,/,/,/,/,i,i,i,62.5%*,i,i
COc1cccc(NC(=S)N(CCCN2CCCC2)Cc2cccn2Cc2ccc(Cl)cc2)c1,i,-5.3*,i,i,i,/,/,/,/,i,i,i,61.5%*,48.5%*,i
CN(C)CCCN(C(=O)c1ccco1)c1nc2c(F)cc(F)cc2s1,i,-7.14*,i,i,i,/,/,/,/,-158.5%*,i,-34.0%*,82.0%*,51.5%*,i
Cc1nn(CC(=O)NCCC2=CCCCC2)c(C)c1[N+](=O)[O-],i,i,i,i,i,/,/,/,/,/,/,/,/,/,/
c1ccc(CNc2nc(-c3cccnc3)nc3ccccc23)cc1,i,i,i,i,i,/,/,/,/,/,/,/,/,/,/
Cc1cc(C)cc(N(CC(=O)NC(C)(C)C)C(=O)CNC(=O)c2cccs2)c1,i,-5.43*,i,i,i,/,/,/,/,i,i,i,i,i,i
COc1ccc(N2CCN(c3cc(C)c4ccc(O)cc4n3)CC2)cc1,i,i,i,i,i,/,/,/,/,/,/,/,/,/,/
CC(C)c1ccc(N(CC(=O)NC2CCCC2)C(=O)CCC(=O)Nc2nccs2)cc1,i,i,i,i,i,/,/,/,/,/,/,/,/,/,/
O=C(Nc1cc(C(F)(F)F)ccc1-n1cnc2ccccc21)c1ccccc1,i,-5.26*,i,i,i,/,/,/,/,106.5%*,i,19.0%*,i,47.0%*,/
